Laboratory results as given in ChEMBL document CHEMBL1154045, “In vitro and in vivo anticancer activity of 2-deacetoxytaxinine J and synthesis of novel taxoids and their in vitro anticancer activity” (Eur J Med Chem, 2009).
Calls of active or inactive are those of the source. The calls are words filed in the database; no cut-off is given here.

How the values were obtained:
MCF7 = assay: Anticancer activity against estrogen-positive human MCF7 cells after 18 hrs by MTT assay; format: functional, cell-based; settings: MCF7, 18 h
Method in brief: (§1)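 MTT assay: 1 × 10⁴ cells/well seeded in DMEM with 10% FBS and held 24 h at 37 °C in a CO₂ incubator. Compounds were diluted in culture medium and added alongside a vehicle control. After 18 h of exposure, MTT (5 mg/mL stock) was added and plates were incubated a further 4 h.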

MDA-MB-231 = assay: Anticancer activity against estrogen-receptor-negative human MDA-MB-231 cells after 18 hrs by MTT assay; format: functional, cell-based; settings: MDA-MB-231, 18 h; method in brief: as §1
A2780 ADR = assay: Reversal of P-gp-mediated multidrug resistance in human 2780AD cells assessed as vincristine accumulation; format: cell-based
HEK293 = assay: Cytotoxicity against HEK293 cells after 18 hrs by MTT assay; format: cell-based; settings: Homo sapiens, HEK293, 18 h; method in brief: as §1
Rattus norvegicus = assay: Antitumor activity against DMBA-induced mammary tumor in Sprague-Dawley rat assessed as tumor regression at 10 mg/kg, po administered for 30 days; format: functional, organism-based; design: dose 10 mg/kg

SMILES | IC50 (MCF7) [µM] | IC50 (MDA-MB-231) [µM] | Activity (A2780 ADR) [%] | IC50 (HEK293) [µM] | Activity (Rattus norvegicus)
COc1ccc(CCN(C)CCCC(C#N)(c2ccc(OC)c(OC)c2)C(C)C)cc1OC (stereo not given) | – | – | 254 | – | –
C=C1[C@@H](OC(=O)c2cccnc2)C[C@H](OC(C)=O)[C@]2(C)[C@@H]1C[C@@H]1C[C@H](OC(C)=O)C(C)=C([C@@H](OC(C)=O)[C@@H]2OC(C)=O)C1(C)C | > 50 | > 50 | – | > 50 | –
C=C1[C@@H](OC(=O)/C=C/c2ccccc2)C[C@H](OC(C)=O)[C@]2(C)[C@@H]1C[C@@H]1C[C@H](OC(C)=O)C(C)=C([C@@H](OC(C)=O)[C@@H]2OC(C)=O)C1(C)C | 20 | 10 | 266 | > 50 | Active
CC(=O)O[C@H]1C(=O)[C@@]2(C)[C@H]([C@H](OC(=O)c3ccccc3)[C@]3(O)C[C@H](OC(=O)[C@H](O)[C@@H](NC(=O)c4ccccc4)c4ccccc4)C(C)=C1C3(C)C)[C@]1(OC(C)=O)CO[C@@H]1C[C@@H]2O [PACLITAXEL] | – | – | – | 43 | –
C=C1[C@@H](OC(=O)CCc2ccccc2)C[C@H](OC(C)=O)[C@]2(C)[C@@H]1C[C@@H]1C[C@H](OC(C)=O)C(C)=C([C@@H](OC(C)=O)[C@@H]2OC(C)=O)C1(C)C | 15 | 20 | – | 10 | –

Second part, led by results:

IC50 (MCF7) [µM] | IC50 (MDA-MB-231) [µM] | SMILES | Activity (A2780 ADR) [%] | IC50 (HEK293) [µM] | Activity (Rattus norvegicus)
12 | 24 | CC/C(=C(\c1ccccc1)c1ccc(OCCN(C)C)cc1)c1ccccc1 [TAMOXIFEN] | – | – | –
> 50 | > 50 | C=C1[C@H]2C[C@@H]3C[C@H](OC(C)=O)C(C)=C([C@@H](OC(C)=O)[C@H](OC(C)=O)[C@]2(C)[C@@H](OC(C)=O)C[C@@H]1O)C3(C)C | – | > 50 | –
39 | > 50 | C=C1[C@@H](OC(=O)CCc2cccnc2)C[C@H](OC(C)=O)[C@]2(C)[C@@H]1C[C@@H]1C[C@H](OC(C)=O)C(C)=C([C@@H](OC(C)=O)[C@@H]2OC(C)=O)C1(C)C | – | > 50 | –
> 50 | 13 | C=C1[C@@H](OC(=O)[C@@H](O)[C@H](O)c2ccccc2)C[C@H](OC(C)=O)[C@]2(C)[C@@H]1C[C@@H]1C[C@H](OC(C)=O)C(C)=C([C@@H](OC(C)=O)[C@@H]2OC(C)=O)C1(C)C | – | > 50 | –
28 | > 50 | C=C1[C@@H](OC(=O)Cc2ccccn2)C[C@H](OC(C)=O)[C@]2(C)[C@@H]1C[C@@H]1C[C@H](OC(C)=O)C(C)=C([C@@H](OC(C)=O)[C@@H]2OC(C)=O)C1(C)C | – | > 50 | –
34 | > 50 | C=C1[C@@H](OC(=O)/C=C/c2cccnc2)C[C@H](OC(C)=O)[C@]2(C)[C@@H]1C[C@@H]1C[C@H](OC(C)=O)C(C)=C([C@@H](OC(C)=O)[C@@H]2OC(C)=O)C1(C)C | – | > 50 | –
